Assay outcomes: PubChem BioAssay, several laboratories
This is a sample that favours compounds with a hit; in the whole collection about 4.5% have one here.
Mdm2 ligase inh: blocks human Mdm2 ubiquitin ligase activity; Q00987; cell-based MDM2 ubiquitination luciferase reporter, 2 h; 0 = plate control, 100 = twice control, blank-subtracted; signal enhancement, % at 5 µM; actives 0.11% (n = 210,000);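 active means signal enhancement of 30% or more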;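 further: luminescence tracks abundance of the self-degrading MDM2-luciferase fusion protein; higher signal means inhibition of MDM2 E3 ligase activity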
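Assay system: mammalian cells stably expressing self-ubiquitinating, self-degrading MDM2 E3–luciferase fusion. Quantity: 2000 cells in each well. Medium: DMEM culture medium. Compound dosing: single-point 5 µM. Timing: cell settling 4 h, compound treatment 2 h, both 37 °C. Technique: luciferase luminescence. Read-out basis: percent signal gain over controls, blank-subtracted. Benchmarks: plate controls and plate blanks.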
STAT1 act: increases IFN-gamma driven STAT1 reporter signal | activation (% of control), % at 5.5 µM | NIH 3T3 STAT1-luciferase reporter, luminescence; 100% = IFN-gamma alone, no compound | actives 2.6% (n = 200,000);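 active means activation above the screen-wide mean activation plus 3 SD, cut at about 130% in these data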;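 further: raw ratio to IFN-gamma control signal so 100% means no change and 0% no light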
NF-kB expr up: compounds increasing NF-kB expression in human neuronal cells. NF-kB reporter expression; stronger effect = higher value. fold change at 12.5 µM. actives 1.6% (n = 190,000). AID 1239; in the data active means fold change above about 3.3
PERK inhibitor: human PERK inhibition, primary cell-based screen; AID 1416; CHO PERK-DD fusion, SEAP luminescence translation reporter; Q9NZJ5; actives 0.17% (n = 220,000); inhibition, % at 5.6 µM;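 active means inhibition above the mean inhibition of all tested compounds plus 3 SD, set separately per screening campaign, cut at about 2.9% in these data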;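 further: PERK kinase domain activated by AP20187 dimerizer at 100 nM; 0% = DMSO with dimerizer and 100% = rapamycin at 8.4 µM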
Target sequence (Q9NZJ5 whole entry, looked up, the tested form may be a part): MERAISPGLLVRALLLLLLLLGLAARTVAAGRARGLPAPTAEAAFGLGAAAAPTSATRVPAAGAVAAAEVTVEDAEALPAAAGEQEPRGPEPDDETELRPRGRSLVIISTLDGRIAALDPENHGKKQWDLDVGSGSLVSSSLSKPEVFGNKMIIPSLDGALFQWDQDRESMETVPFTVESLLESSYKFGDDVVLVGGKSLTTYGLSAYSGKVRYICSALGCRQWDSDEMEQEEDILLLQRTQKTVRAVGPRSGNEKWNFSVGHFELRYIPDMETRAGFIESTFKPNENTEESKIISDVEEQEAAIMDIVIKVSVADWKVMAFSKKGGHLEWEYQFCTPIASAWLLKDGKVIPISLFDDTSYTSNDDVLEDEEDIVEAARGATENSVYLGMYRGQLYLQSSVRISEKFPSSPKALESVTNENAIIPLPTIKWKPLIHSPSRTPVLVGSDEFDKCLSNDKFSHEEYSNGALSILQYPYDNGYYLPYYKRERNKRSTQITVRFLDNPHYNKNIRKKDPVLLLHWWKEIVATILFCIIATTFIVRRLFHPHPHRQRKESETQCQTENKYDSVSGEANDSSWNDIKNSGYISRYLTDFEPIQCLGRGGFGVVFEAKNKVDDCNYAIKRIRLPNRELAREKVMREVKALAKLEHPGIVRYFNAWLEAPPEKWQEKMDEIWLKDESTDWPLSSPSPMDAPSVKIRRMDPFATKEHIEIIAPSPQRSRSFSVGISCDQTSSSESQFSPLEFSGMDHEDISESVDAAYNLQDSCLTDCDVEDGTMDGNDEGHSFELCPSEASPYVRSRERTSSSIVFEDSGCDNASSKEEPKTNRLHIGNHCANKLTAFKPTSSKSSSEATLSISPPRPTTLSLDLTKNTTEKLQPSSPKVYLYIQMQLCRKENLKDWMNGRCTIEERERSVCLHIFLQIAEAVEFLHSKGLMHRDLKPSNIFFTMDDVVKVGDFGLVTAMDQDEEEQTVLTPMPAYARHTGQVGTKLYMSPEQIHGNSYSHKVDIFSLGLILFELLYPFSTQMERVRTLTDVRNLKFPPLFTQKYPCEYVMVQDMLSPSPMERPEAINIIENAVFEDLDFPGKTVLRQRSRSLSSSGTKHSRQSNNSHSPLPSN
APP 5'UTR act: APP 5'UTR luciferase reporter activation. activation, % at 2 µM. SH-SY5Y APP 5'UTR luciferase reporter, luminescence; zero percent = DMSO vehicle wells. actives 1% (n = 190,000);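 active means activation above a set limit, based on mean plus 3 SD of controls, cut at about 140% in these data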
AHR activator: activates the human aryl hydrocarbon receptor | activation, % at 5 µM | AID 2796 | P35869 | AHR-responsive luciferase reporter cells, luminescence | actives 2.5% (n = 320,000); in the data active means activation above about 47%;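 further: 0% = vehicle wells and 100% = reference agonist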
* hit, by the source's call; x = not tested or not shown.

SMILES | Mdm2 ligase inh | STAT1 act | NF-kB expr up | PERK inhibitor | APP 5'UTR act | AHR activator
CC(=O)c1ccc(NC(=S)N2CCN(CCN3C(=O)c4cccc5cccc(c45)C3=O)CC2)cc1 | -0.5 | 97.4 | 0.87 | 0.7 | 13.2 | 122.4*
COc1cccc(/C=N/NC(=O)c2ccc3nc[nH]c3c2)c1O | -14.6 | x | x | 1.5 | x | 6.7
O=C1Nc2ccccc2/C1=C/c1cccnc1 | -8.3 | 96.8 | 1.17 | 0.3 | -13.9 | 12.8
O=C(NNc1nc(=O)c2cccnc2s1)c1ccccc1O | -8.7 | 92.2 | 1.1 | 0.0 | 4.8 | 49.2*
COc1cc(NCCCC(C)N)c2ncccc2c1 (stereo unspecified) | -24.2 | 103.3 | 0.57 | 1.0 | -2.6 | x
COc1ccc2cc(C(=O)NCc3ccco3)c(=Nc3ccc(C(=O)O)cc3)oc2c1 | -19.6 | 90.8 | 1.65 | 0.4 | 38.5 | -5.5
Cc1ccc(NC(=S)N(CCN2CCOCC2)Cc2cc3cc4c(cc3[nH]c2=O)OCO4)cc1 | -10.0 | 96.3 | 0.82 | 1.4 | -0.5 | 5.5
Cn1c(=O)c(-c2ccccc2)nc2ccccc21 | x | 107.3 | 1.16 | 1.6 | 9.3 | 54.7*
CCSc1ncnc2c1oc1ccccc12 | -2.0 | 108.9 | 1.29 | 1.2 | -0.7 | -5.2
Brc1ccc(-c2nnc(Cc3ccccc3)o2)cc1 | -8.2 | x | x | -0.5 | x | 0.8
O=C(OCC(=O)N1CCOCC1)c1c(Cl)ccc(Cl)c1Cl | -18.5 | 102.9 | 1.09 | -1.0 | -10.9 | 47.6*
Cc1ccccc1Nc1nc(N)nc(CSc2nnnn2-c2ccccc2)n1 | 0.2 | 91.7 | 0.98 | 0.9 | -14.1 | 4.5
CC(Sc1nc2ccccc2[nH]1)C(=O)O (stereo unspecified) | -5.1 | 98.5 | 0.94 | 0.1 | 0.4 | -0.5
CNC(=O)/C(C#N)=C/c1ccc(-c2ccc(Cl)cc2)o1 | -6.8 | 141.7* | 1.88 | -0.5 | 58.1 | 11.3
CCOc1cccc2sc(NN)nc12 | -1.3 | 99.1 | 1.01 | 1.1 | 7.2 | x
N#C/C(=C\c1cccs1)C(=O)c1ccccc1Cl | -21.3 | x | x | 0.4 | x | 13.4
CCCCCCN[C@H]1CCC2C3CC=C4C[C@@H](O)CC[C@]4(C)C3CC[C@@]21C (stereo partly specified) | x | x | x | x | x | -3.1
CC(NC(=O)CNC(=O)c1ccco1)c1ccccc1 (stereo unspecified) | x | x | x | x | x | -3.8
Cc1ccc2c(CN3CCC(C)CC3)cc(=O)oc2c1 | -2.7 | 138.2* | 4.08* | -1.5 | 77.9 | 7.9
Cc1cc2c(cc1S(=O)(=O)N1CCOCC1)NC(=O)CO2 | x | x | x | x | x | 0.2
CCCN1C(=O)C2(C(C(=O)c3ccc(C)o3)=C(O)C(=O)N2CCCOC)c2ccccc21 (stereo unspecified) | -3.2 | x | x | 1.2 | x | -2.2
Cc1cc2n(n1)C(c1cccs1)Nc1ccccc1-2 (stereo unspecified) | -8.0 | 104.5 | 0.93 | 0.1 | 0.0 | 2.4
Cc1c(N=NC2=C(O)CCCC2=O)c(=O)n(-c2ccccc2)n1C | -8.5 | 92.9 | 1.22 | 0.8 | 12.6 | 51.4*
O=C(CSc1nnc(NC(=O)c2ccccc2)s1)NCc1ccco1 | x | x | x | x | x | 17.5
O=C(CNC(=O)c1cccs1)c1ccc([N+](=O)[O-])cc1 | -4.7 | 136.0* | 0.9 | 0.6 | 47.2 | 77.8*
SMILES | Mdm2 ligase inh | STAT1 act | NF-kB expr up | PERK inhibitor | APP 5'UTR act | AHR activator
C/C(CC(=O)NC1CCCCC1)=N\NC(=O)c1ccccn1 | -1.4 | 130.1* | 1 | 0.7 | 156.3* | 7.4
COc1ccccc1OCCCC(=O)Nc1nccs1 | -13.1 | 133.5* | 1.6 | 0.7 | 75.3 | 27.0
COc1ccc(-c2noc(-c3cccs3)n2)cc1OC | -17.9 | x | x | -0.3 | x | 6.7
CCOC(=O)c1cnc(SCC(C)C)nc1N | -5.0 | 136.7* | 4.67* | 0.4 | 145.8* | 3.2
COc1c(C(=O)Nc2ccc(Br)cn2)ccc2ccccc12 | x | x | x | x | x | 45.0
Cc1ccc(C(=O)N/C(=C\c2ccc(-c3ccccc3[N+](=O)[O-])o2)C(=O)NCCCN(C)C)cc1 | x | x | x | x | x | 29.9
CCOc1ccc(C(=O)Nc2cccc3cccnc23)cc1 | x | x | x | x | x | 51.8*
N#Cc1cc2c(nc1SCC(=O)Nc1nccs1)CCCCC2 | -4.5 | 122.7 | 2.25 | -0.5 | 194.6* | -8.8
Cc1cc(C)nc(/N=C(\N)Nc2ccc(S(=O)(=O)O)cc2)n1 | -12.9 | 104.7 | 1.27 | -0.1 | 5.4 | x
Cc1nonc1C1CCCN1Cc1nc(-c2ccccc2Cl)oc1C (stereo unspecified) | -10.6 | 92.2 | 1.05 | 0.5 | 14.9 | 5.4
